Data on 16 compounds can be found in ChEMBL document CHEMBL1127623, “Synthesis and structure-activity relationships of the novel homopropargylamine antimycotics” (1994).

One assay deals with Aspergillus fumigatus. The assay can be described thus: Tested in vitro for minimum inhibitory concentration against Aspergillus fumigatus. It is filed as functional. Put shortly:
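Tube dilution in Sabouraud's dextrose broth (pH 6.5). Compounds were dissolved in DMSO and serially diluted in medium. The inoculum was harvested by spatula from Kimmig agar cultures grown 21 days at 30 °C. Tubes were read after 72 h at 30 °C. MIC was the lowest concentration with no macroscopically detectable growth.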

For assay [1], the system named is Candida albicans. As to the kind of experiment: Tested in vitro for minimum inhibitory concentration against candida albicans 9. In kind it is functional. In a few lines: (§1)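 Yeast broth dilution in malt extract broth (pH 4.8) in glass tubes, with compounds in DMSO serially diluted in medium. Blastospores came from cultures shaken about 30 h at 37 °C in yeast nitrogen base. Growth was read after 48 h at 30 °C. MIC was the lowest concentration without macroscopically visible growth.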

The subject of another assay is Microsporum canis. The assay can be described thus: Tested in vitro for minimum inhibitory concentration against microsporum canis. It is filed as functional. In a few lines: (§2)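 Serial dilutions were made from DMSO solutions into Sabouraud's dextrose broth (pH 6.5) in glass tubes. Inoculum was taken by spatula from Kimmig agar cultures grown 21 days at 30 °C. Incubation was 7 days at 30 °C. MIC was the lowest concentration at which growth was macroscopically undetectable.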

Another assay deals with Sporothrix schenckii. As to the kind of experiment: Tested in vitro for minimum inhibitory concentration against sporothrix schenck ii. In kind it is functional. Put shortly:
as §2

The test system of another assay is Candida parapsilosis. The assay can be described thus: Tested in vitro for minimum inhibitory concentration against candida parapsilosis 39. It is filed as functional. To be noted: Lodderomyces parapsilosis. Put shortly:
as §1

For assay [2], the system named is Candida albicans. As to the kind of experiment: Tested in vitro for minimum inhibitory concentration against candida albicans 124. It is filed as functional. Put shortly: as §1
Assay [3] has as its system Trichophyton mentagrophytes. The assay can be described thus: Tested in vitro for minimum inhibitory concentration against Trichophyton mentagrophytes.

Molecules are shown by their SMILES. Converted amounts (≈) assume the structure as drawn.

For the compound `C=C(C#CC(C)(C)C)CN(C)Cc1cccc2ccccc12`, the MIC (in general, the smallest concentration in the dilution series that meets the test's criterion for growth inhibition) in the assay on Aspergillus fumigatus was 50 µg/mL (≈ 172 µM); in the assay with Candida albicans [1], greater than 200 µg/mL; in the assay with Microsporum canis it was 0.5 µg/mL (≈ 1.72 µM); against Sporothrix schenckii, 1.56 µg/mL (≈ 5.35 µM); in the assay on Candida parapsilosis it was 6.25 µg/mL (≈ 21.4 µM); with Candida albicans [2], greater than 200 µg/mL. In addition, it took 0.05 µg/mL (≈ 0.172 µM) to inhibit growth in assay [3] (MIC).

`CC(C#CC(C)(C)C)CN(C)Cc1cccc2ccccc12` (configuration not stated): the MIC was greater than 200 µg/mL against Aspergillus fumigatus; greater than 200 µg/mL against Candida albicans [1]; 0.8 µg/mL (≈ 2.73 µM) against Microsporum canis; 12.5 µg/mL (≈ 42.6 µM) in the assay on Sporothrix schenckii; 200 µg/mL (≈ 682 µM) in the assay with Candida parapsilosis; greater than 200 µg/mL in the assay with Candida albicans [2]. The compound further displayed an MIC in assay [3] of 0.8 µg/mL (≈ 2.73 µM).

Regarding `CCC(C)(C)C#CCCN(C)Cc1cccc2ccccc12`, the MIC against Aspergillus fumigatus worked out at 0.1 µg/mL (≈ 0.341 µM); with Candida albicans [1] it was 12.5 µg/mL (≈ 42.6 µM); against Microsporum canis it was 0.01 µg/mL (≈ 0.0341 µM); in the assay with Sporothrix schenckii it was 3.13 µg/mL (≈ 10.7 µM); in the assay on Candida parapsilosis, 1.56 µg/mL (≈ 5.32 µM); in the assay on Candida albicans [2], 50 µg/mL (≈ 170 µM). Moreover, in assay [3], 0.006 µg/mL (≈ 0.0204 µM) was the least that counted as inhibitory (MIC).

For `CN(CCC#CC(C)(C)C)Cc1cccc2ccccc12`, the MIC against Aspergillus fumigatus was found to be 0.1 µg/mL (≈ 0.358 µM); in the assay with Candida albicans [1], 50 µg/mL (≈ 179 µM); in the assay on Microsporum canis, 0.01 µg/mL (≈ 0.0358 µM); with Sporothrix schenckii it was 3.13 µg/mL (≈ 11.2 µM); with Candida parapsilosis, 1.56 µg/mL (≈ 5.58 µM); in the assay on Candida albicans [2] it was 50 µg/mL (≈ 179 µM). Also, the lowest concentration to inhibit growth in assay [3] (MIC) was 0.006 µg/mL (≈ 0.0215 µM).

As for `CCCC(C)(C)C#CCCN(C)Cc1cccc2ccccc12`, the MIC turned out to be 0.05 µg/mL (≈ 0.163 µM) with Aspergillus fumigatus; 12.5 µg/mL (≈ 40.7 µM) against Candida albicans [1]; 0.003 µg/mL (≈ 0.00976 µM) in the assay with Microsporum canis; 1.56 µg/mL (≈ 5.07 µM) against Sporothrix schenckii; 0.4 µg/mL (≈ 1.3 µM) against Candida parapsilosis; 25 µg/mL (≈ 81.3 µM) in the assay on Candida albicans [2]. The compound also displayed an MIC in assay [3] of 0.003 µg/mL (≈ 0.00976 µM).

For `CC(C)(C)C#CCCOCc1cccc2ccccc12`, the MIC is 1.56 µg/mL (≈ 5.86 µM) against Aspergillus fumigatus; 200 µg/mL (≈ 751 µM) against Candida albicans [1]; 0.4 µg/mL (≈ 1.5 µM) with Microsporum canis; greater than 200 µg/mL in the assay with Sporothrix schenckii; greater than 200 µg/mL in the assay with Candida parapsilosis; greater than 200 µg/mL in the assay on Candida albicans [2]. The MIC in assay [3] was 0.4 µg/mL (≈ 1.5 µM).

Regarding `CN(CCC#CC(C)(C)C)CCc1cccc2ccccc12`, the MIC amounted to 50 µg/mL (≈ 170 µM) against Aspergillus fumigatus; 100 µg/mL (≈ 341 µM) against Candida albicans [1]; 3.13 µg/mL (≈ 10.7 µM) in the assay with Microsporum canis; 12.5 µg/mL (≈ 42.6 µM) with Sporothrix schenckii; 100 µg/mL (≈ 341 µM) in the assay with Candida parapsilosis; 200 µg/mL (≈ 682 µM) with Candida albicans [2]. The compound also returned a minimal inhibitory concentration (MIC) in assay [3] of 0.8 µg/mL (≈ 2.73 µM).

Regarding `CN(CCCCC#CC(C)(C)C)Cc1cccc2ccccc12`, the MIC was greater than 200 µg/mL in the assay with Aspergillus fumigatus; 200 µg/mL (≈ 650 µM) with Candida albicans [1]; 25 µg/mL (≈ 81.3 µM) against Microsporum canis; greater than 200 µg/mL in the assay with Sporothrix schenckii; greater than 200 µg/mL with Candida parapsilosis; greater than 200 µg/mL against Candida albicans [2]. For the same compound, the MIC in assay [3] stood at 12.5 µg/mL (≈ 40.7 µM).

On to `CN(CCC#CC(C)(C)c1ccccc1)Cc1cccc2ccccc12`, for which the MIC is 0.2 µg/mL (≈ 0.586 µM) in the assay on Aspergillus fumigatus; 6.25 µg/mL (≈ 18.3 µM) with Candida albicans [1]; 0.006 µg/mL (≈ 0.0176 µM) in the assay with Microsporum canis; 3.13 µg/mL (≈ 9.17 µM) in the assay with Sporothrix schenckii; 0.4 µg/mL (≈ 1.17 µM) against Candida parapsilosis; 12.5 µg/mL (≈ 36.6 µM) against Candida albicans [2]. This compound also showed an MIC in assay [3] of 0.01 µg/mL (≈ 0.0293 µM).

Take `CCN(Cc1cccc2ccccc12)C(=O)OCCC#CC(C)(C)C`: the MIC with Aspergillus fumigatus was greater than 200 µg/mL; with Candida albicans [1], greater than 200 µg/mL; against Microsporum canis, 100 µg/mL (≈ 296 µM); against Sporothrix schenckii it was greater than 200 µg/mL; with Candida parapsilosis, 25 µg/mL (≈ 74.1 µM); against Candida albicans [2], greater than 200 µg/mL. The MIC in assay [3] is 100 µg/mL (≈ 296 µM).

Regarding `CC(CC#CC(C)(C)C)N(C)Cc1cccc2ccccc12` (configuration not stated), the MIC against Aspergillus fumigatus was greater than 200 µg/mL; in the assay with Candida albicans [1] it was 200 µg/mL (≈ 682 µM); with Microsporum canis, 1.56 µg/mL (≈ 5.32 µM); in the assay with Sporothrix schenckii it was greater than 200 µg/mL; in the assay on Candida parapsilosis, 100 µg/mL (≈ 341 µM); with Candida albicans [2] it was greater than 200 µg/mL. In assay [3], this compound gave an MIC of 1.56 µg/mL (≈ 5.32 µM).

For the compound `CCN(CCC#CC(C)(C)C)Cc1cccc2ccccc12`, the MIC against Aspergillus fumigatus stood at 0.2 µg/mL (≈ 0.682 µM); with Candida albicans [1] it was 50 µg/mL (≈ 170 µM); against Microsporum canis, 0.02 µg/mL (≈ 0.0682 µM); in the assay on Sporothrix schenckii, 12.5 µg/mL (≈ 42.6 µM); with Candida parapsilosis, 3.13 µg/mL (≈ 10.7 µM); in the assay on Candida albicans [2], 200 µg/mL (≈ 682 µM). Also, inhibition of growth in assay [3] (MIC) required 0.05 µg/mL (≈ 0.17 µM).

On to `CN(CC#CC(C)(C)C)Cc1cccc2ccccc12`, for which the MIC in the assay on Aspergillus fumigatus is greater than 200 µg/mL; against Candida albicans [1] it was 200 µg/mL (≈ 754 µM); against Microsporum canis it was 25 µg/mL (≈ 94.2 µM); in the assay with Sporothrix schenckii it was greater than 200 µg/mL; with Candida parapsilosis it was greater than 200 µg/mL; with Candida albicans [2], greater than 200 µg/mL. Besides, the lowest concentration to inhibit growth in assay [3] (MIC) was 12.5 µg/mL (≈ 47.1 µM).

`CN(CC#CC(C)(C)C)CCc1cccc2ccccc12`: the MIC was greater than 50 µg/mL against Aspergillus fumigatus; 50 µg/mL (≈ 179 µM) against Candida albicans [1]; 1.56 µg/mL (≈ 5.58 µM) against Microsporum canis; 6.25 µg/mL (≈ 22.4 µM) in the assay on Sporothrix schenckii; 50 µg/mL (≈ 179 µM) in the assay with Candida parapsilosis; 100 µg/mL (≈ 358 µM) with Candida albicans [2]. In assay [3], this compound yielded an MIC of 1.56 µg/mL (≈ 5.58 µM).

For `CN(CCCC#CC(C)(C)C)Cc1cccc2ccccc12`, the MIC in the assay on Aspergillus fumigatus was 50 µg/mL (≈ 170 µM); against Candida albicans [1] it was greater than 200 µg/mL; in the assay on Microsporum canis it was 0.2 µg/mL (≈ 0.682 µM); against Sporothrix schenckii, 1.56 µg/mL (≈ 5.32 µM); with Candida parapsilosis it was 0.8 µg/mL (≈ 2.73 µM); in the assay with Candida albicans [2], 200 µg/mL (≈ 682 µM). In assay [3], this compound registered an MIC of 0.05 µg/mL (≈ 0.17 µM).

`CN(C/C=C/C#CC(C)(C)C)Cc1cccc2ccccc12` [TERBINAFINE]: the MIC stood at 0.8 µg/mL (≈ 2.75 µM) against Aspergillus fumigatus; 6.25 µg/mL (≈ 21.4 µM) with Candida albicans [1]; 0.006 µg/mL (≈ 0.0206 µM) in the assay with Microsporum canis; 0.4 µg/mL (≈ 1.37 µM) against Sporothrix schenckii; 0.8 µg/mL (≈ 2.75 µM) in the assay on Candida parapsilosis; 25 µg/mL (≈ 85.8 µM) against Candida albicans [2]. The compound also had an MIC in assay [3] of 0.003 µg/mL (≈ 0.0103 µM).
